From ChEMBL document CHEMBL1132379, “2-thioether 5'-O-(1-thiotriphosphate)adenosine derivatives as new insulin secretagogues acting through P2Y-Receptors” (J Med Chem, 1999)

Biological target: T1, P2Y purinoceptor 1 (Meleagris gallopavo, UniProt P49652)
Test: Compound was evaluated for its agonistic activity towards P2Y purinoceptor 1 in turkey erythrocyte membranes; NE=No effect; call rule not given here
Type: functional, cell membranes
Procedure, shortened: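 Turkey erythrocytes labeled 18–24 h at 37 °C with 2-[3H]myoinositol in inositol-free DMEM, then lysed in hypotonic buffer (5 mM sodium phosphate pH 7.4, 5 mM MgCl2, 1 mM EGTA) to make membranes. Phospholipase C was assayed with GTPγS and graded nucleotide concentrations at 30 °C for 5 min, pH 7.0 Hepes medium. Total [3H]inositol phosphates were measured by ion-exchange chromatography. EC50 came from four-parameter logistic fits, ≥3 experiments on separate membrane preparations, duplicate assays.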

T1 sequence (P49652 whole entry): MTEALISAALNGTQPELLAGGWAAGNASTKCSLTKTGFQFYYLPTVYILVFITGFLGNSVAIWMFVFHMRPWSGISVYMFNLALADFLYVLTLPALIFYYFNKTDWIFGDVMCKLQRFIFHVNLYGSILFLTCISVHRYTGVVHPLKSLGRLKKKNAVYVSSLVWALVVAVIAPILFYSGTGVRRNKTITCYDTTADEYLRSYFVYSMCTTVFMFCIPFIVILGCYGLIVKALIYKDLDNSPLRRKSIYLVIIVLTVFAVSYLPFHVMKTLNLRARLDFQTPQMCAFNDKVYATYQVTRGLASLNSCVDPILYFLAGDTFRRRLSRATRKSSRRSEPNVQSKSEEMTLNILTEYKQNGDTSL

`Nc1ncnc2c1ncn2[C@@H]1O[C@H](COP(O)(O)=S)[C@@H](O)[C@H]1O` was tested, and the EC50 was “Not Active”.

Biological target: T1, P2Y purinoceptor 1
Test: Agonistic activity for P2Y purinoceptor 1 of turkey erythrocyte membranes
Type: functional
Procedure, shortened: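 [³H]myoinositol-labeled washed turkey erythrocytes (18–24 h, 37 °C), membranes made by hypotonic lysis; phospholipase C measured as total [³H]inositol phosphates (ion-exchange) after 5 min at 30 °C with GTPγS, pH 7.0 Hepes medium. EC50 from four-parameter logistic fit; at least three experiments with different membrane preparations, duplicate assays.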

`Nc1ncnc2c1ncn2C1O[C@H](COP(O)(=S)OP(=O)(O)OP(=O)(O)O)[C@@H](O)[C@H]1O` (stereo partly drawn) and `Nc1ncnc2c1ncn2[C@@H]1O[C@H](COP(=O)(O)OP(=O)(O)OP(=O)(O)O)[C@@H](O)[C@H]1O` [ADENOSINE TRIPHOSPHATE] are within 1.5-fold of each other in EC50: 6280 nM for the first, 6350 nM for the second.

Compared with `Nc1nc(SCCc2ccc([N+](=O)[O-])cc2)nc2c1ncn2[C@@H]1O[C@H](COP(O)(=S)OP(=O)(O)OP(=O)(O)O)[C@@H](O)[C@H]1O` (stereo in doubt; 5bA), `Nc1nc(SCCc2ccc([N+](=O)[O-])cc2)nc2c1ncn2C1O[C@H](COP(=O)(O)OP(=O)(O)OP(=O)(O)O)[C@@H](O)[C@H]1O` (stereo partly drawn) is 42-fold lower in EC50: 510 nM for the first, 12 nM for the second.

`Nc1nc(SCCc2ccc([N+](=O)[O-])cc2)nc2c1ncn2[C@@H]1O[C@H](COP(O)(O)=S)[C@@H](O)[C@H]1O` and `Nc1nc(SCCc2ccc([N+](=O)[O-])cc2)nc2c1ncn2C1O[C@H](COP(=O)(O)O)[C@@H](O)[C@H]1O` (stereo partly drawn) are within 1.5-fold of each other in EC50: 2360 nM for the first, 3000 nM for the second.

Going from `Nc1nc(SCCc2ccc([N+](=O)[O-])cc2)nc2c1ncn2[C@@H]1O[C@H](COP(O)(=S)OP(=O)(O)OP(=O)(O)O)[C@@H](O)[C@H]1O` (stereo in doubt; 5bB) to `CCCCCCSc1nc(N)c2ncn([C@@H]3O[C@H](COP(O)(=S)OP(=O)(O)OP(=O)(O)O)[C@@H](O)[C@H]3O)c2n1` (stereo in doubt; 5aB), the EC50 falls from 890 nM to 21 nM (42-fold).

Going from `CCCCCCSc1nc(N)c2ncn(C3O[C@H](COP(=O)(O)OP(=O)(O)OP(=O)(O)O)[C@@H](O)[C@H]3O)c2n1` (stereo partly drawn) to `CCCCCCSc1nc(N)c2ncn([C@@H]3O[C@H](COP(O)(=S)OP(=O)(O)OP(=O)(O)O)[C@@H](O)[C@H]3O)c2n1` (stereo in doubt; 5aA), the EC50 rises from 10 nM to 17 nM (1.7-fold). The first is the more potent here.

Compared with `CCCCCCSc1nc(N)c2ncn([C@@H]3O[C@H](COP(=O)(O)O)[C@@H](O)[C@H]3O)c2n1`, `CCCCCCSc1nc(N)c2ncn(C3O[C@H](COP(O)(O)=S)[C@@H](O)[C@H]3O)c2n1` (stereo partly drawn) is 46-fold higher in EC50: 60 nM for the first, 2790 nM for the second. The first is the more potent here.
